Data set [1] deals with T1, Sphingosine kinase 2 (Mus musculus) (UniProt Q9JIA7).
T1 sequence (whole entry): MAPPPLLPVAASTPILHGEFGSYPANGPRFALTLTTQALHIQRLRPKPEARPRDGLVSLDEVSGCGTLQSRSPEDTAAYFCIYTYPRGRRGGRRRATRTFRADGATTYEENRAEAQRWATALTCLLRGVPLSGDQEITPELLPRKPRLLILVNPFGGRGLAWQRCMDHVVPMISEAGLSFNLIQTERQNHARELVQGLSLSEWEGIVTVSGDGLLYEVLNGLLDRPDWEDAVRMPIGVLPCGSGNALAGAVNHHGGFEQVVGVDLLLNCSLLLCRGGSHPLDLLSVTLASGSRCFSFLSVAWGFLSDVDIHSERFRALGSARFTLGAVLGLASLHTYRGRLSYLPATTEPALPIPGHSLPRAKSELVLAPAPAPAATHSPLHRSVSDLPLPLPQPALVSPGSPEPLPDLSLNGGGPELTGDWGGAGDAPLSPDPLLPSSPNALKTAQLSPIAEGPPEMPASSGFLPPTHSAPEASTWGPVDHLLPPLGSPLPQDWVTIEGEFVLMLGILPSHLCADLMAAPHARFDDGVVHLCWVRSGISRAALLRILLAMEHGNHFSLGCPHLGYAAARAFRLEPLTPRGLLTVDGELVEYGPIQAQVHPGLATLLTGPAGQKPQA
In words: Inhibition of mouse recombinant SPHK2 expressed in baculovirus-infected Sf9 cells in presence of sphingosine. The method in brief:
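Enzyme source was a 10,000 × g supernatant of Sf9 cells infected for 72 h with baculovirus encoding mouse SphK2, using 2–3 μg protein per assay. Sphingosine phosphorylation conditions were as in an earlier report.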

Data set [2] concerns the target T1, Sphingosine kinase 2 (Mus musculus). In words: Ratio of Ki to Km for mouse recombinant SPHK2 expressed in baculovirus-infected Sf9 cells.
Data set [3] concerns the target Sphingosine kinase 1 (Homo sapiens) (UniProt Q9NYA1). The note with it: Sf9.
The target of data set [4] is T2, Diacylglycerol kinase delta (Homo sapiens) (UniProt Q16760).
T2 sequence (whole entry): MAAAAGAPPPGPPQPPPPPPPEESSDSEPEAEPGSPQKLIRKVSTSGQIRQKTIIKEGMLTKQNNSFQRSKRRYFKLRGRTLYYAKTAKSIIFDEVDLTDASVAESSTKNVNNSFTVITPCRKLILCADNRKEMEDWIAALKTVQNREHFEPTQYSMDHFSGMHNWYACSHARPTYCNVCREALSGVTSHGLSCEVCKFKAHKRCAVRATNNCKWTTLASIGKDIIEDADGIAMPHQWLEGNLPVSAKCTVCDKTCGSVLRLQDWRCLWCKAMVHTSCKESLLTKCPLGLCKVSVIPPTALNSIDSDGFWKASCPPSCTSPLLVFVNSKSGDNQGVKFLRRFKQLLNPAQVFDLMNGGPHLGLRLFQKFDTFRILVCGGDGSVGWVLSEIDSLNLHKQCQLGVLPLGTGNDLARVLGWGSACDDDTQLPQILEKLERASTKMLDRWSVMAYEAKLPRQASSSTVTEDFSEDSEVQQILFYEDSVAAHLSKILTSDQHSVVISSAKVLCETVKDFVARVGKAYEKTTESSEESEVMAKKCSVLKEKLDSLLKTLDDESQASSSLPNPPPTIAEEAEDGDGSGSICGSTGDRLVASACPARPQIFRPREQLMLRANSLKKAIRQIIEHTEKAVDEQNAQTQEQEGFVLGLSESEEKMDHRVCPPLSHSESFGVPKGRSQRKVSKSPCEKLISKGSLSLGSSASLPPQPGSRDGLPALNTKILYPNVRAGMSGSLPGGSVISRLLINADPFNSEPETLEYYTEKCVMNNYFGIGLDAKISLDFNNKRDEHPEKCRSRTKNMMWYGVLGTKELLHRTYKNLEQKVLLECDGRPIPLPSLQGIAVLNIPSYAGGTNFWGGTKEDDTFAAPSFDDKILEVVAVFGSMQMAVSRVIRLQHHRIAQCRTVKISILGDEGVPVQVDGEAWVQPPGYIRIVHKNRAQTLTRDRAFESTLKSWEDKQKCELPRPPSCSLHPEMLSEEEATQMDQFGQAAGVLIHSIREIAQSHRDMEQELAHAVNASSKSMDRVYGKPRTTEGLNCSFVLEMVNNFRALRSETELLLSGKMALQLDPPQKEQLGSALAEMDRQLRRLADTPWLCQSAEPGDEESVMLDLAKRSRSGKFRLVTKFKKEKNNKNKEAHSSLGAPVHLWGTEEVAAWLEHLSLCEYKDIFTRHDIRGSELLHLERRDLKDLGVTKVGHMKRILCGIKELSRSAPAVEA
In words: Inhibition of DAGdelta1 up to 100 uM. The method, boiled down:
(§1)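 Recombinant diacylglycerol kinases (γ, δ1, ζ) tested with compound at concentrations up to 100 μM.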

Data set [5] deals with Diacylglycerol kinase gamma (Homo sapiens) (UniProt P49619). Nature of the data set: Inhibition of DAGgamma up to 100 uM. The method, boiled down: as §1
Diacylglycerol kinase gamma (Homo sapiens), sequence (P49619 whole entry): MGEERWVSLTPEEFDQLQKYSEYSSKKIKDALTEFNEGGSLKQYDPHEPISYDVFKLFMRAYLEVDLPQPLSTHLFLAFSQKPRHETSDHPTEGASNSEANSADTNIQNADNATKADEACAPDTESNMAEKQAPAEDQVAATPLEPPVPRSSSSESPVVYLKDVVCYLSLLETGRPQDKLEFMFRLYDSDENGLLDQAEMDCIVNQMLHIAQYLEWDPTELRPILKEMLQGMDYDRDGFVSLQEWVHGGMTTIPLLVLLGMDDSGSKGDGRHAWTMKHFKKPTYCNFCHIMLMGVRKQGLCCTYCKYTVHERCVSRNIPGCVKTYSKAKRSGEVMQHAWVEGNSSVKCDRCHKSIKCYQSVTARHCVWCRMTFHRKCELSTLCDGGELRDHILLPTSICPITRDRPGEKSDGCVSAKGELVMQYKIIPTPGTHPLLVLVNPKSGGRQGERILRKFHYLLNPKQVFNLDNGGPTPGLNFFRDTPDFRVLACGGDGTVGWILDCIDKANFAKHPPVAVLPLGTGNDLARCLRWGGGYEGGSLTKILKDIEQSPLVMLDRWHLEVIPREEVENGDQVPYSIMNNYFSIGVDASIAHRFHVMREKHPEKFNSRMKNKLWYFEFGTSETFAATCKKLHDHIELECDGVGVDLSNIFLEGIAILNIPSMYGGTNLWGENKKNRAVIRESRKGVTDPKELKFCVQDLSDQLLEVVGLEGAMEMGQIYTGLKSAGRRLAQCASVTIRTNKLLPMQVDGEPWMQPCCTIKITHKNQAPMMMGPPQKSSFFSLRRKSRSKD
The target of data set [6] is Protein kinase C alpha type (Homo sapiens) (UniProt P17252). In words: Inhibition of PKCalpha up to 10 uM. The method, boiled down:
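Compound tested at protein kinase C α at concentrations up to 10 μM.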

The nature of data set [7]: Inhibition of FBS-induced cell proliferation of rat VSMC after 24 hrs by BrdU incorporation assay. Type of data set: functional, cell-based. The method in brief: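 Rat aortic VSMC pretreated with compound for 30 min, then stimulated with 10% FBS for 24 h. Proliferation measured by BrdU incorporation (10 μM BrdU) using an immuno-absorbance read-out, dose-response, N=6.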
Background: Dividing cells build labelled thymidine or BrdU into new DNA.

Data set [8] relates to VSMC. In words: Inhibition of FBS-induced SPHKk1 mRNA level in rat VSMC after 4 hrs by RT-PCR. It is filed as functional. The method, boiled down: (§2)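 Rat aortic VSMC stimulated with 10% FBS for 4 h. Total RNA extracted with Trizol and reverse-transcribed. Sphk1 and Sphk2 mRNA measured by quantitative real-time PCR and normalized to 18S rRNA, N=3.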
The nature of data set [9]: Cytotoxicity against rat VSMC assessed as cell viability at 0.1 to 100 uM. Type of data set: cell-based. The note with it: in the assay text read “0.001 to 100 uM” for “0.1 to 100 uM”. The method in brief: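 Rat aortic vascular smooth muscle cells, cultured in vitro, exposed to compound across 0.001–100 μM. Cytotoxic response read with the MultiTox-Fluor fluorescence assay, using 20 μM cyclosporine A as reference, N=3.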

Data set [10] concerns the target T3, Sphingosine kinase 2 (Rattus norvegicus) (UniProt A6JB73).
T3 sequence (whole entry): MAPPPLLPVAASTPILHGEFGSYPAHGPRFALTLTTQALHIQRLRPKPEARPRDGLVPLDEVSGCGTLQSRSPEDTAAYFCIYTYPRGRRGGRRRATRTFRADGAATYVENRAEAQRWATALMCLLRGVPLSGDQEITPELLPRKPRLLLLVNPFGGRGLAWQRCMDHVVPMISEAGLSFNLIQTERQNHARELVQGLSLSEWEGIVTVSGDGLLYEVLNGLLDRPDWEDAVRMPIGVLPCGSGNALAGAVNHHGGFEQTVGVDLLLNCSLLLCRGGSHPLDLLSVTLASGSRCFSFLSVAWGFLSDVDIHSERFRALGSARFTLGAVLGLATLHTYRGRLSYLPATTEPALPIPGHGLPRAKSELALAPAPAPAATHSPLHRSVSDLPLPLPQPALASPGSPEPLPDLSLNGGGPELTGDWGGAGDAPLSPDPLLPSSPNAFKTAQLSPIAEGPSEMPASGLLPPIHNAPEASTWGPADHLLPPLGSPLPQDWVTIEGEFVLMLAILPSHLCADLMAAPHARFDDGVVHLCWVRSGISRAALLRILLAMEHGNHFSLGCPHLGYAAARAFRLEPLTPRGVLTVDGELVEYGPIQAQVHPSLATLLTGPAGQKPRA
Nature of the data set: Inhibition of [32P]S1P/FBS-stimulated SPHK2 in rat VSMC after 12 hrs relative to control. The method in brief: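 Rat aortic VSMC stimulated with 10% FBS for 0, 3, 6 and 12 h. SphK2 activity measured as [32P]-S1P formation, N=3.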

Data set [11] concerns VSMC. Nature of the data set: Inhibition of FBS-induced SPHKk2 mRNA level in rat VSMC after 4 hrs by RT-PCR. It is filed as functional, cell-based. The method in brief:
as §2

Data set [12] has as its system VSMC. In words: Inhibition of serum-induced cell proliferation of rat VSMC.
Data set [13] can be described thus: Cytotoxicity against rat VSMC assessed as cell viability at 10 uM by microscopical analysis.
The test system of data set [14] is VSMC. In words: Inhibition of FBS-induced intracellular concentration of S1P in rat VSMC. It is filed as functional, cell-based.

Active and inactive are the calls of the source. The calls are words filed in the database; no cut-off is given here. Bounds are passed on as bounds.

This note sets out measurements from ChEMBL document CHEMBL1156306, “Discovery, biological evaluation, and structure-activity relationship of amidine based sphingosine kinase inhibitors” (J Med Chem, 2010).

Sphingosine kinase 1 (Homo sapiens), sequence (Q9NYA1 whole entry): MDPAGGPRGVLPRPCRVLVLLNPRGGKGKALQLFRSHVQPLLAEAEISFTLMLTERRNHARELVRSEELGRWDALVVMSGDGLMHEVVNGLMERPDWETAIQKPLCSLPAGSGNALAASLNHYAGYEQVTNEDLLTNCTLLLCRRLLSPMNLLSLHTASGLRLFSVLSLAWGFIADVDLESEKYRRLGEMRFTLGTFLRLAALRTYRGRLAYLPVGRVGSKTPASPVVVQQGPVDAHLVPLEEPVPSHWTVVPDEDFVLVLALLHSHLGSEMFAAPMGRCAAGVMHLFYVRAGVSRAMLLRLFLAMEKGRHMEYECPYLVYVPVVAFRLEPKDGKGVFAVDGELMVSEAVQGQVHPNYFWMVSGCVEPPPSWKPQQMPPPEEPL

As usually defined, the Ki is the dissociation constant of the complex between target and ligand, obtained from inhibition or displacement. As for `CCCCCCCCc1ccc(C(=O)N[C@@H](C)C(N)=O)cc1`, the Ki in data set [1] and in data set [3] was over 100 µM each time. The Ratio in data set [2] was over 20.
Regarding `CCCCCCCCCCCCc1ccc(NC(=O)C2(C(=N)N)CC2)cc1`, the Ki came out at 6 µM in [1] and 0.3 µM in data set [3]. For the same compound, the Ratio in data set [2] was determined as 1.2. The inhibition entry in data set [4], in [5] and in data set [6] was “inactive” in each case.
For `CCCCCCCCCCCCCCCCc1ccc(C(=O)NC2(C(=N)N)CC2)cc1`, the Ki in [1] is 10 µM; in data set [3], 36 µM. In addition, the Ratio in [2] is 2.
For the compound `CCCCCCCCCCCCc1ccc(C(=O)NC2(C(=N)N)CC2)cc1`, the values for the Ki in [1] and in [3] were 0.5 µM and 0.2 µM, respectively. Besides, the Ratio in data set [2] came out at 0.1. Besides, the inhibition result in data set [4], in data set [5] and in data set [6] was “inactive” each time.
The EC50 is the concentration needed to bring the measured effect to its halfway point. Higher therefore signals lower potency in that assay. Turning to `CCCCCCCCc1ccc(C(=O)N[C@@H](C)C(=N)N)cc1.Cl`, in [7], the midpoint of the response, the EC50, lay at 10 µM. For the same compound, the inhibition result (in the data set on VSMC [8]; in data set [10]; in the data set on VSMC [11]) was “inactive” in each case. The Activity entry in data set [9] and in data set [13] was “Non-toxic” throughout. Further, the values for the Ki in [1] and in data set [3] were 20 µM and 55 µM, respectively. Moreover, in [2], the Ratio was 4. Moreover, the inhibition entry in the data set with VSMC [12] and in the data set with VSMC [14] was “Active” in each case.
In the case of `CCCCCCCCCCc1ccc(C(=O)NC2(C(=N)N)CC2)cc1`, the Ki in [1] stood at 4 µM; in data set [3], 5 µM. The Ratio in data set [2] was determined as 0.8.
As to `CCCCCCCCc1ccc(C(=O)N[C@@H](C)C(=O)O)cc1`, the Ki in data set [1] and in [3] was over 100 µM throughout. Moreover, in data set [2], the Ratio is over 20.
With `CCCCCCCCCCc1ccc(NC(=O)C2(C(=N)N)CC2)cc1`, the Ki in data set [1] was 4 µM; in data set [3] it was 3 µM. In addition, the Ratio in data set [2] amounted to 0.8.
Regarding `CCCCCCCCc1ccc(C(=O)NC2(C(=N)N)CC2)cc1`, the Ki was determined as 23 µM in data set [1] and 25 µM in data set [3]. Besides, the Ratio in [2] is 4.6.
Turning to `CCCCCCCCCCCCCCc1ccc(NC(=O)C2(C(=N)N)CC2)cc1`, the Ki is over 100 µM in [1] and 8.4 µM in [3]. For the same compound, the Ratio in data set [2] is over 20.
The matching figures for `CCCCCCCCCCCCCCCCc1ccc(NC(=O)C2(C(=N)N)CC2)cc1`: over 100 µM, 30 µM and over 20.
On to `CCCCCCCCc1ccc(C(=O)NCC(=N)N)cc1`, for which the values for the Ki in [1] and in data set [3] were 60 µM and over 100 µM, respectively. Moreover, in data set [2], the Ratio amounted to 12.
Consider `CCCCCCCCCCCCCCc1ccc(C(=O)NC2(C(=N)N)CC2)cc1`, for which the inhibition constant (Ki) in data set [1] was found to be 32 µM; in data set [3], 10 µM. Also, the Ratio in data set [2] was 6.4.
Regarding `CCCCCCCCc1ccc(C(=O)N[C@H](C)C(=N)N)cc1`, the figures for the Ki in data set [1] and in data set [3] were 25 µM and over 100 µM, respectively. In addition, the Ratio in [2] was 5.
